Screens deposited in PubChem BioAssay by The Scripps Research Institute Molecular Screening Center.
IMP-1 inh-1: inhibitors of Pseudomonas aeruginosa IMP-1 metallo-beta-lactamase | purified IMP-1, nitrocefin hydrolysis, epi-absorbance fluorescence | actives 0.45% (n = 290,000) | AID 1556 | inhibition, % at 5.6 µM;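 active = inhibition above the mean plus 3 SD of all compounds in the same screening run, cut at about 4.5% in these data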
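System: purified recombinant IMP-1 beta-lactamase. Medium: Zinc- and detergent-supplemented HEPES buffer, pH 7.1. Compound: one 5.6 µM dose […]. Schedule: 15 min preincubation plus 25 min reaction at 25 °C. Technique: Epi-absorbance fluorescence, 480 nm excitation, 530 nm emission.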
pPAFAH inh: inhibitors of human plasma PAF acetylhydrolase (pPAFAH); Q13093; recombinant pPAFAH, FP-rhodamine probe fluorescence polarization; inhibition, % at 3.39 µM; actives 1.5% (n = 330,000); AID 463082;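 active = inhibition above the mean inhibition across the screen plus 3 SD, cut at about 25% in these data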;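 also: inhibitors block binding of the rhodamine activity-based probe so polarization drops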
Target sequence (Q13093 whole entry, looked up): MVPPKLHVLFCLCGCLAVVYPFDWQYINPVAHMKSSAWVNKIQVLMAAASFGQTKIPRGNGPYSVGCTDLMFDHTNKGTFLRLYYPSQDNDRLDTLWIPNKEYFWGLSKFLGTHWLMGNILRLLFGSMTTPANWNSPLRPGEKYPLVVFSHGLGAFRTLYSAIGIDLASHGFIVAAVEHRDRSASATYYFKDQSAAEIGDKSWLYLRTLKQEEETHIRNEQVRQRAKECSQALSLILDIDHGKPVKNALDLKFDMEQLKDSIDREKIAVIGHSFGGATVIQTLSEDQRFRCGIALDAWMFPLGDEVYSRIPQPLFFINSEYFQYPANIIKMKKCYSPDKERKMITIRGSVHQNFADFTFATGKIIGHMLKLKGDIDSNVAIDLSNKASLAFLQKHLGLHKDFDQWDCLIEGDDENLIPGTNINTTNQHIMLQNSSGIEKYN
PAFAH2 FP inh: PAFAH2 (human) inhibition | recombinant PAFAH2, FP-rhodamine activity probe, fluorescence polarization | actives 0.99% (n = 340,000) | Q99487 | inhibition, % at 3.39 µM;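 active = inhibition above the mean over all tested compounds plus 3 SD, cut at about 30% in these data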;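 also: inhibitors block probe labeling of enzyme so polarization drops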
VIM-2 inh: inhibitors of Pseudomonas aeruginosa VIM-2 metallo-beta-lactamase. purified VIM-2, nitrocefin hydrolysis, epi-absorbance fluorescence. inhibition, % at 5.6 µM. AID 1527. actives 0.89% (n = 290,000);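 active = inhibition above the mean of all tested compounds plus 3 SD, cutoff set per screening run, cut at about 7.5% in these data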;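 also: red hydrolysis product quenches plate fluorescence so inhibitors raise well fluorescence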
PAFAH1B2 FP inh: PAFAH1B2 (human) inhibition | P68402 | recombinant PAFAH1B2, FP-rhodamine activity probe, fluorescence polarization | inhibition, % at 3.39 µM | actives 1.2% (n = 340,000) | AID 492953;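 active = inhibition above the mean of all tested compounds plus 3 SD, cut at about 24% in these data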
PAFAH1B3 FP inh: inhibitors of human PAFAH1B3 | recombinant PAFAH1B3, FP-rhodamine probe, fluorescence polarization | inhibition, % at 3.39 µM | Q15102 | AID 492972 | actives 0.28% (n = 340,000);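 active = inhibition above the screen-wide average of all tested compounds plus 3 SD, cut at about 25% in these data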
IMP-1 inh-2: blocks IMP-1 metallo-beta-lactamase in VIM-2 selectivity screen | 1,300 tested, under 10 active | inhibition, % at 5.6 µM | AID 1856 | purified IMP-1, nitrocefin hydrolysis, epi-absorbance fluorescence | shares compounds with VIM-2 inh; call rule not given here
VIM-2 FRET ctr: VIM-2 FRET inhibition, artifact counter-screen; purified VIM-2, CCF2 FRET substrate hydrolysis; inhibition, % at 5.6 µM; actives 23% (n = 1,300); shares compounds with VIM-2 inh;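 active = inhibition above the mean of all tested compounds plus 3 SD, cut at about 19% in these data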
TEM-1 inh: blocks E. coli TEM-1 beta-lactamase in VIM-2 selectivity screen; shares compounds with VIM-2 inh; Purified TEM-1, nitrocefin hydrolysis, epi-absorbance fluorescence; inhibition, % at 5.6 µM; actives 3% (n = 1,300); AID 1866;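 active = inhibition above that campaign's mean inhibition plus 3 SD, cut at about 0.46% in these data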
Target sequence (P62593 whole entry, looked up): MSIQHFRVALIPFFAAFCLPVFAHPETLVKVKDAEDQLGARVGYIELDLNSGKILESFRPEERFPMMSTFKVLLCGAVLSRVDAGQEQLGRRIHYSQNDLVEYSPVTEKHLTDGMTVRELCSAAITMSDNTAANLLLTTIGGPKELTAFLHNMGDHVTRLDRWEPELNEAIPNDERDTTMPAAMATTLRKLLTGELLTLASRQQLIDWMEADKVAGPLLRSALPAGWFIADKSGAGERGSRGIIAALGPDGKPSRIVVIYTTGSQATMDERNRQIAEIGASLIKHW
VIM-2 inh conf: confirmation of P. aeruginosa VIM-2 metallo-beta-lactamase inhibitors | shares compounds with VIM-2 inh | purified VIM-2, nitrocefin hydrolysis, epi-absorbance | inhibition, % at 5.6 µM | actives 96% (n = 1,300) | AID 2187;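 active = inhibition of the VIM-2 beta-lactamase enzyme above about 11% from the earlier first-round screen, limit read from the data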
Hits are given with their value; n = inactive; x = no result given. A selection: hits, their analogues and other compounds. The true share with any hit is near 3.6%.

SMILES	IMP-1 inh-1	pPAFAH inh	PAFAH2 FP inh	VIM-2 inh	PAFAH1B2 FP inh	PAFAH1B3 FP inh	IMP-1 inh-2	VIM-2 FRET ctr	TEM-1 inh	VIM-2 inh conf
O=C(NCC1CC1)c1ccccc1Cl	n	n	n	n	n	n	x	x	x	x
O=C(COC(=O)/C=C/c1ccc(OC(F)F)cc1)Nc1ccc(N2CCOCC2)cc1	x	n	n	x	n	n	x	x	x	x
Cc1nn2c(NCCCn3ccnc3)cc(C(C)C)nc2c1-c1ccccc1	n	n	n	20	n	n	n	n	n	29
Nc1cccc(Nc2ccccc2)c1	n	n	n	n	n	n	x	x	x	x
COc1cccc(Oc2ccc(C(F)(F)F)cc2NC(=O)CN2C(=O)NC3(CCCC3)C2=O)c1	x	n	n	x	n	n	x	x	x	x
Cc1ccc(Cl)cc1NS(=O)(=O)c1ccccc1	x	x	n	x	n	n	x	x	x	x
CCOC(=O)CCCCC(=O)c1[nH]c(=O)[nH]c1CSc1nnc2c3cc(Br)ccc3n(C)c2n1	n	n	x	n	x	x	x	x	x	x
Cn1cc(Cl)c(-c2n[nH]c(=S)n2C2CCCCC2)n1	n	n	n	42	n	n	n	60	n	43
CC(=O)Nc1cccc(Oc2nc(C(F)(F)F)nc3ccccc23)c1	n	n	n	14	n	n	n	n	n	26
CCSc1ccc2nnc(-c3ccc(F)cc3)n2n1	n	n	n	14	n	n	n	n	n	24
Cc1ccc(/C=C2\Oc3c(ccc(O)c3CN3CCN(CCO)CC3)C2=O)cc1	n	n	n	n	n	n	x	x	x	x
Clc1ccc(-c2csc(=Nc3cccnc3)n2CCCn2ccnc2)cc1Cl	n	n	n	30	n	n	n	n	n	35
CCN(CC)c1ccc(S(=O)(=O)N2CCOCC2)cc1NC(=O)COC(=O)c1ccco1	x	n	n	x	n	n	x	x	x	x
CS(=O)(=O)c1ccc(Cl)c(NC(=O)COC(=O)c2ccc(-n3cnnn3)cc2)c1	x	n	n	x	n	n	x	x	x	x
COc1ccc(OCC(=O)NC2CCCCCCC2)cc1	n	n	n	n	n	n	x	x	x	x
O=C(O)CCC(=O)N1CCN(c2ccc(C(=O)c3ccc(F)cc3)cc2)CC1	n	n	n	16	n	n	n	n	n	n
CC(=O)Cn1cnc2c(sc3nc(C)cc(C)c32)c1=O	n	n	n	14	n	n	n	n	n	17
Cc1ccc(-c2c(C(=O)N/N=C/c3ccsc3)nnn2-c2nonc2N)cc1	n	n	n	n	n	n	x	x	x	x
O=c1oc(-c2ccccc2)c(-c2ccccc2)c2ccccc12	x	x	n	x	n	n	x	x	x	x
CCOC(=O)[C@H]1[C@H]2COc3ccc(Br)cc3[C@@H]2N2C(=O)c3c(C)cc(C)cc3NC(=O)[C@@]12C	x	n	n	x	n	n	x	x	x	x
Cc1cc(-c2ccccc2)nc2cc(C(=O)NCCCn3ccnc3)nn12	n	n	n	17	n	n	n	n	n	28
O=[N+]([O-])c1cc(-c2ccc(/C=N\n3cnnc3)o2)cc([N+](=O)[O-])c1	n	27	n	54	n	n	n	n	n	66
O=C(O)C(c1ccccc1)N1C(=O)c2cccc3cccc(c23)C1=O (configuration not stated)	n	n	n	20	n	n	n	39	n	27
CCOc1cc(C2C(C#N)=C(N)Oc3n[nH]c(CC)c32)ccc1OCCN1CCOCC1 (configuration not stated)	n	n	n	13	n	n	n	n	n	8.3
COc1ccc(NC(=O)COC(=O)c2ccc3c(c2)OCO3)c(OC)c1	x	n	n	x	n	n	x	x	x	x
SMILES	IMP-1 inh-1	pPAFAH inh	PAFAH2 FP inh	VIM-2 inh	PAFAH1B2 FP inh	PAFAH1B3 FP inh	IMP-1 inh-2	VIM-2 FRET ctr	TEM-1 inh	VIM-2 inh conf
Cc1nc2ccc(NC(=O)N3CCSCC3)cc2nc1C	n	n	n	16	n	n	n	n	n	n
CCOC(=O)C1=C(C)N(C)C(=O)NC1c1cccc2ccccc12 (configuration not stated)	n	n	n	n	n	n	x	x	x	x
COc1cccc(CN(C)C(=O)c2cc(S(=O)(=O)N3CCCC3)ccc2C)c1OC	x	n	n	x	n	n	x	x	x	x
S=c1[nH]nc(-c2ccco2)n1C1CCCCC1	n	n	n	25	26	n	n	52	n	34
CCc1nccn1CCC(=O)N1CCCC(N2CCN(c3cccc(Cl)c3)CC2)C1 (configuration not stated)	n	x	n	n	n	n	x	x	x	x
COc1cc(/C=C2\SC(=S)N(NC(=O)c3ccccc3O)C2=O)ccc1O	n	n	n	n	n	n	x	x	x	x
CCOc1ccc(C(=O)OCC(=O)N2CCOCC2)cc1OCC	n	n	n	n	n	n	x	x	x	x
O=S(=O)(c1ccc(-c2csc(Nc3ccc(F)cc3)n2)cc1)N1CCCC1	n	n	n	n	n	n	x	x	x	x
CSC1=N/C(=C/c2ccc(-n3cncn3)cc2)C(=O)N1	n	n	n	14	n	n	n	n	n	55
O=C(c1ccccc1)c1ccc(N2CCNCC2)cc1	n	x	x	18	x	x	n	n	n	46
CCOC(=O)c1c(C)[nH]c(C(=O)OCC(=O)NC(C)(C)C)c1C	n	n	n	n	n	n	x	x	x	x
CCOC(=O)[C@@H]1[C@H]2COc3ccc(Br)cc3[C@H]2N2C(=O)N(c3ccc(C(F)(F)F)cc3)C(=O)[C@]12C	x	n	n	x	n	n	x	x	x	x
CCOc1cc(/C=N/n2cnnc2)ccc1OC(=O)c1cccc([N+](=O)[O-])c1	n	n	n	13	n	n	n	n	n	14
CCOC(=O)c1cnc2c(CC)cccc2c1NCCN1CCOCC1	n	n	n	14	n	n	n	n	n	24
Cc1ccc(S(=O)(=O)NCC(C)n2cncn2)cc1C (configuration not stated)	n	n	n	n	n	n	x	x	x	x
CCN(CC)CCOC(=O)c1ccc(NC(=S)NC(=O)/C=C/c2ccco2)cc1	x	n	x	x	x	x	x	x	x	x
CCOC(=O)CNC(=O)c1cc2c(=O)[nH]c3ccc(C)cc3c2s1	n	n	n	n	n	n	x	x	x	x
CSc1nnc(-c2cc3c(-c4ccccc4)nn(C)c3s2)n1C	n	n	n	19	n	n	n	n	n	26
COC(=O)c1ccc(-c2ccc(C(=O)N3CCCN(C)CC3)cc2)cc1	n	x	x	13	x	x	n	30	n	21
CN1CCN(CCCn2cnc3c(=O)oc4ccccc4c32)CC1	n	n	n	21	n	n	n	n	n	40
